A short description of series [1]: Thermodynamic solubility of the compound in 1-octanol solution measured after 24 hrs by UV-HPLC analysis. The format is physicochemical. Particulars: read-out: Therm_solubility.
Series [2] can be described thus: Thermodynamic solubility of the compound in pH 7.4 phosphate buffered saline measured after 24 hrs by UV-HPLC analysis. The format is physicochemical. Particulars: read-out: Therm_solubility.
A short description of series [3]: 1-Octanol-buffer partition coefficient, log D of compound at pH 7.4 after 24 hrs by shake-flask method. The format is physicochemical. Particulars: for logD at 24 h: 1-octanol/buffer, pH 7.4. In short, it runs like this: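 Shake-flask partition between 1-octanol and pH 7.4 aqueous solution, mixed at 1/2 (v/v) octanol/aqueous; log D taken at pH 7.4.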
The nature of series [4]: GSH reactivity in pH 7.4 phosphate buffer assessed as half life measured every 15 mins by HPLC analysis. The format is physicochemical. The settings on record: phosphate buffer with GSH. In short, it runs like this:
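Half-life measured on incubation with glutathione at pH 7.4 and 37 °C, compound to glutathione 1/10.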

The test system of the next series is A549. In words: Cytotoxicity against human A549 cells after 72 hrs by MTT assay. The format is functional, cell-based. The settings on record: A549, 72 h. On the technique in general: Formazan colour is commonly taken as a measure of viable cells.
Series [5] concerns the target Epidermal growth factor receptor (Homo sapiens, UniProt P00533). In words: Inhibition of human EGFR using poly[Glu:Tyr] (4:1) as substrate measured after 20 mins in presence of [gamma33P]ATP by filter-binding assay.
Series [6] is described as follows: Cytotoxicity against human FHS cells assessed as reduction in cell viability after 72 hrs by MTT assay.
The next series concerns Vero. Description: Cytotoxicity against African green monkey Vero cells assessed as reduction in cell viability after 72 hrs by MTT assay. Format: ADME, cell-based. Particulars: Chlorocebus sabaeus.
Series [7] concerns the target Voltage-gated inwardly rectifying potassium channel KCNH2 (Homo sapiens, UniProt Q12809). In words: Inhibition of human ERG.

The structures appear in SMILES notation. ≈ marks a conversion by molar mass, not a printed value.

In general, logD refers to the decadic logarithm of the distribution of all forms, ionised or not, between an organic phase and buffer at a given pH. A word on the half-life: it is the time needed for the level to fall by half in the phase considered. In general, IC50 refers to the concentration that inhibits the measured activity by half.

Epidermal growth factor receptor, sequence (P00533 whole entry): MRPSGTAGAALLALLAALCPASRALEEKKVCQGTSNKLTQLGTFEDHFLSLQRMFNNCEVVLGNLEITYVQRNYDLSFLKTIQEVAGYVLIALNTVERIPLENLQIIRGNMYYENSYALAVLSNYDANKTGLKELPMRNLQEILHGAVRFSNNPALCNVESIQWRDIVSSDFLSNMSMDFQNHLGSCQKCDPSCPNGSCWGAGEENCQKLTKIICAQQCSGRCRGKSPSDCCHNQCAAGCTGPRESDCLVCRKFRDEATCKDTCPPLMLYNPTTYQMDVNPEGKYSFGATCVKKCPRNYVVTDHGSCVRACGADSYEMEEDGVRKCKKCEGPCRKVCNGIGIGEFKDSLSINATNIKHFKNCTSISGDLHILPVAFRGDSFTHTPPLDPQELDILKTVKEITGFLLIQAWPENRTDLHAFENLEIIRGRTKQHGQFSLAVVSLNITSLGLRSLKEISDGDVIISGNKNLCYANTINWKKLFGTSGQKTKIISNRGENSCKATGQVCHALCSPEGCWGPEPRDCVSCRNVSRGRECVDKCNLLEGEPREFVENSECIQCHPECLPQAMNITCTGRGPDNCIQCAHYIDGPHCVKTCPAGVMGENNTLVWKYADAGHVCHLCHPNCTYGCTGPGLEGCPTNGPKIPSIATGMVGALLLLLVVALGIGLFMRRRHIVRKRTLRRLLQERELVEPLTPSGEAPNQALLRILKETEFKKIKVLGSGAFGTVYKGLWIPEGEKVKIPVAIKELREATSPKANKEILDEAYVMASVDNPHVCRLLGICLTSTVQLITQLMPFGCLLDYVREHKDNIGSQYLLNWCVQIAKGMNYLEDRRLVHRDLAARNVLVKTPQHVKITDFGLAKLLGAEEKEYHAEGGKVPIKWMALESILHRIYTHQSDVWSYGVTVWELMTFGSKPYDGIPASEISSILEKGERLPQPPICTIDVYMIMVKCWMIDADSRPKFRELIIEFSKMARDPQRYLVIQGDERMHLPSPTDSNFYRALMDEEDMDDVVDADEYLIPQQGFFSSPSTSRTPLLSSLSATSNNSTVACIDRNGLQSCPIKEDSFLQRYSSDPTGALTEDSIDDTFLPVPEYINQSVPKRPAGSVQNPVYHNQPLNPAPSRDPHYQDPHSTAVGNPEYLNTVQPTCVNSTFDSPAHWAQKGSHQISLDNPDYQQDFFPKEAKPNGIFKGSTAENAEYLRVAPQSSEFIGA
Voltage-gated inwardly rectifying potassium channel KCNH2, sequence (Q12809 whole entry): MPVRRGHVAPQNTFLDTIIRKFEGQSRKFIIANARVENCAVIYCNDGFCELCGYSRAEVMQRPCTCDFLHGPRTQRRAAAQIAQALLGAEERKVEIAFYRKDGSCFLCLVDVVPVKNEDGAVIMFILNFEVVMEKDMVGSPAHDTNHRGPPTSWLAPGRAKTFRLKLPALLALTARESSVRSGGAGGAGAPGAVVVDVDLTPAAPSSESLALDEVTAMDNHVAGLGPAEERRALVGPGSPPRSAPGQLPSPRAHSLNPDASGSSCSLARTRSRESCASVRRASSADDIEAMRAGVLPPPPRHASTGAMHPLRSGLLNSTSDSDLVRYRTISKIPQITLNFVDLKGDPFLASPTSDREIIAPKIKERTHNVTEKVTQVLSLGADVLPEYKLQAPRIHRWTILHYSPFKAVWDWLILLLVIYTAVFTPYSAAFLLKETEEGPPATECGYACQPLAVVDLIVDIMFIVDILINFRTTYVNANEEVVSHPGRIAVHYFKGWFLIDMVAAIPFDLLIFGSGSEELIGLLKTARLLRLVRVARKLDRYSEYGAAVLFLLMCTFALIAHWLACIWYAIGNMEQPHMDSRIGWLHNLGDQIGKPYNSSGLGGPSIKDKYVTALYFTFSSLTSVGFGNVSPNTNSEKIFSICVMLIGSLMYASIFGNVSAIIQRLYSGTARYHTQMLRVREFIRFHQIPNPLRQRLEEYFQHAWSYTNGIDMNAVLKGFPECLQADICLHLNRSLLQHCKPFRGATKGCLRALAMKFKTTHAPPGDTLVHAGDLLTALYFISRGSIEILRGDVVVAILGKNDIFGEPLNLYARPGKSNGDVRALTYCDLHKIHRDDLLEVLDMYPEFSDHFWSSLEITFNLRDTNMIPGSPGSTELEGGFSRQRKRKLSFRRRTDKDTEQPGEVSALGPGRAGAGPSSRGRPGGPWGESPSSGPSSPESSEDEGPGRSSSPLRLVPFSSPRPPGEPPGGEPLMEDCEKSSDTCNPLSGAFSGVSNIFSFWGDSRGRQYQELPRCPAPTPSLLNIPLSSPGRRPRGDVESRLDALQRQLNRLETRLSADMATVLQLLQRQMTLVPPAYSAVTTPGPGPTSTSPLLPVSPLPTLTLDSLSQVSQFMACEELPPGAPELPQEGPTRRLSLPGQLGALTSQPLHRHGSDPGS

Turning to `COc1cc2ncnc(Nc3ccc(F)c(Cl)c3)c2cc1OCCCN1CCOCC1` [GEFITINIB], the solubility thermodynamic at 24 h was 1400 µM (≈ 626 µg/mL) in [1] and less than 10 µM in series [2]. For the same compound, in series [3] (octanol/water, pH 7.4, 24 h), the logD was found to be 2.41.

Turning to `C=CC(=O)N(c1cccc(Cl)c1F)c1ncnc2cc(OC)c(OCCCN3CCOCC3)cc12`, the solubility thermodynamic at 24 h in series [1] amounted to 5600 µM (≈ 2810 µg/mL); in [2], 1200 µM (≈ 601 µg/mL). Further, the half-life in series [4] stood at 49 min. The IC50 in the series on A549 was 450 nM; in series [5] it was 52.6 nM. This compound also had a logD at 24 h in series [3] of 2.64.

`COc1cc2ncnc(Nc3ccc(Cl)c(Cl)c3)c2cc1OCCCN1CCOCC1`: the solubility thermodynamic at 24 h in series [1] turned out to be 4570 µM (≈ 2120 µg/mL). Also, the IC50 with A549 is 24700 nM; in series [5] it was 1 nM.

In the case of `C=CC(=O)N(c1cc(Cl)ccc1F)c1ncnc2cc(OC)c(OCCCN3CCOCC3)cc12`, the IC50 in series [5] was determined as 133 nM.

`C=CC(=O)N(c1ccc(Cl)c(Cl)c1)c1ncnc2cc(OC)c(OCCCN3CCOCC3)cc12`: the solubility thermodynamic at 24 h in [1] was determined as 4470 µM (≈ 2310 µg/mL); in [2], 630 µM (≈ 326 µg/mL). For the same compound, the half-life in series [4] was 17 min. For the same compound, the half-inhibitory concentration (IC50) was determined as 5720 nM with A549 and 31.7 nM in [5]. In [3], this compound showed a pH-dependent lipophilicity (logD) at 24 h of 3.57.

Consider `C=CC(=O)N(c1ccc(F)cc1F)c1ncnc2cc(OC)c(OCCCN3CCOCC3)cc12`, for which, in series [5], the IC50 amounted to 302 nM.

Take `C=CC(=O)N(c1ccc(Cl)cc1F)c1ncnc2cc(OC)c(OCCCN3CCOCC3)cc12`: the half-maximal inhibitory concentration (IC50) in series [5] was 234 nM.

`C=CC(=O)N(c1ccc(F)c(C(F)(F)F)c1)c1ncnc2cc(OC)c(OCCCN3CCOCC3)cc12`: the IC50 in series [5] is greater than 1000 nM.

Take `C=CC(=O)N(c1ccc(OC)cc1F)c1ncnc2cc(OC)c(OCCCN3CCOCC3)cc12`: the IC50 in series [5] was greater than 1000 nM.

Take `C=CC(=O)N(c1cccc(Cl)c1F)c1ncnc2cc(OC)c(OC(=O)N3CCN(C)C[C@H]3C)cc12`: the solubility thermodynamic at 24 h in series [1] turned out to be 5020 µM (≈ 2580 µg/mL); in [2] it was 30 µM (≈ 15.4 µg/mL). Moreover, the half-life in series [4] was 27.5 min. Further, in the series on A549, inhibition was half-maximal at 6100 nM (IC50). For the same compound, the logD at 24 h in series [3] was found to be 2.46.

As to `C=CC(=O)N(c1ccc(F)c(C)c1)c1ncnc2cc(OC)c(OCCCN3CCOCC3)cc12`, in [5], the IC50 came out at 499 nM.

Regarding `C=CC(=O)N(c1cccc(C(F)(F)F)c1)c1ncnc2cc(OC)c(OCCCN3CCOCC3)cc12`, in series [5], the IC50 was 844 nM.

`COc1cc2ncnc(Nc3cccc(Cl)c3F)c2cc1OC(=O)N1CCN(C)C[C@H]1C` [AZD-3759]: the figures for the solubility thermodynamic at 24 h in [1] and in series [2] were 4540 µM (≈ 2090 µg/mL) and 20 µM (≈ 9.2 µg/mL), respectively. This compound had an IC50 in the series on A549 of 28700 nM. The log distribution coefficient (logD) at 24 h in series [3] worked out at 2.84.

Regarding `C=CC(=O)N(c1ccc(F)c(F)c1)c1ncnc2cc(OC)c(OCCCN3CCOCC3)cc12`, in series [5], the IC50 came out at 368 nM.

In the case of `C=CC(=O)N(c1cc(F)c(F)cc1F)c1ncnc2cc(OC)c(OCCCN3CCOCC3)cc12`, in [5], the IC50 worked out at 500 nM.

For the compound `COc1cc2ncnc(Nc3cccc(Cl)c3F)c2cc1OCCCN1CCOCC1`, the IC50 in the series on A549 came out at 7510 nM.

As to `C=CC(=O)N(c1ccc(F)c(Cl)c1)c1ncnc2cc(OC)c(OCCCN3CCOCC3)cc12`, the solubility thermodynamic at 24 h in series [1] is 4540 to 4940 µM (≈ 2270 to 2470 µg/mL); in series [2], 1650 µM (≈ 827 µg/mL). Moreover, the IC50 is greater than 10000 nM in series [6]; 150 nM in the series with A549; 65.2 nM in [5]; greater than 10000 nM with Vero; greater than 10000 nM in series [7]. For the same compound, the half-life in series [4] stood at 85.1 min. For the same compound, in series [3], the logD at 24 h turned out to be 2.01. The “inhibition (INH)” value in [7] (human) is 20%.
